Reference: ChEMBL document CHEMBL1150145, “Antioxidative and cytotoxic compounds extracted from the sap of Rhus succedanea” (J Nat Prod, 2002)
Values after ≈ are worked out from the molar mass of the structure shown. Active and inactive are the calls of the source. No cut-off for these calls is given here.

Columns and labels:
[1] = Antioxidant activity assessed as inhibition of peroxide formation using iron/ascorbate system; type: functional
In short: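 Linoleic acid (100 mg) emulsified with Tween 20 in 50 mM Tris pH 7.4. Emulsion mixed with iron/ascorbate (30 µM FeCl3, 200 µM ascorbic acid, made daily) and methanolic compound, giving ca. 0, 1, 4, 10 ppm final. Tubes held on ice, then 37 °C for 5 and 30 min. Conjugated diene hydroperoxide read at 234 nm after MeOH dilution. BHT 2000 ppm control. Triplicates.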

HeLa = experiment: Cytotoxicity against human HeLa cells after 72 hrs by acid phosphatase assay; type: functional, cell-based
In short: (§1)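 Cells grown in DMEM with 10% FCS, penicillin and streptomycin at 37 °C, 5% CO2. Seeded at 2000 cells/well in 96-well plates and exposed to compound or left untreated for 72 h.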

Huh-7 = experiment: Cytotoxicity against human HuH7 cells after 72 hrs by acid phosphatase assay; type: functional, cell-based; details: Huh-7, 72 h; in short: as §1
HCT-116 = experiment: Cytotoxicity against human HCT116 cells after 72 hrs by acid phosphatase assay; type: functional, cell-based; details: HCT-116, 72 h; in short: as §1
LoVo = experiment: Cytotoxicity against human LoVo cells after 72 hrs by acid phosphatase assay; type: functional, cell-based; in short: as §1
C6 = experiment: Cytotoxicity against rat C6 cells after 72 hrs by acid phosphatase assay; type: functional, cell-based; details: C6, 72 h; in short: as §1

Structure (SMILES) | Activity [1] | IC50 (HeLa) | IC50 (Huh-7) | IC50 (HCT-116) | IC50 (LoVo) | IC50 (C6)
CCCCCC/C=C\CCCCCCCCCc1cc(O)ccc1O | Active | 4.7 µg/mL (≈ 13.6 µM) | 6.4 µg/mL (≈ 18.5 µM) | 3.4 µg/mL (≈ 9.81 µM) | 2.9 µg/mL (≈ 8.37 µM) | 1.1 µg/mL (≈ 3.17 µM)
CCC/C=C/C/C=C\CCCCCCCCCc1cc(O)ccc1O | Active | 4.6 µg/mL (≈ 13.4 µM) | 6 µg/mL (≈ 17.4 µM) | 3.5 µg/mL (≈ 10.2 µM) | 5.6 µg/mL (≈ 16.3 µM) | 1 µg/mL (≈ 2.9 µM)
C/C=C/C=C/C/C=C\CCCCCCCCCc1cc(O)ccc1O | Active | 2.8 µg/mL (≈ 8.17 µM) | 3.9 µg/mL (≈ 11.4 µM) | 2 µg/mL (≈ 5.84 µM) | 4.5 µg/mL (≈ 13.1 µM) | 0.9 µg/mL (≈ 2.63 µM)
